Measured values published in article PMC2906776 (Bioorganic & medicinal chemistry, 2009).

Legend:
MCF-7 cells = conditions: cited from earlier work
ER(+) Ishikawa cells = assay: Induction of alkaline phosphatase in Ishikawa cells; format: cell-based, human
[1] = format: in vitro ADME, human; conditions: four days
T47D/neo cells = assay: ERE activation, luciferase reporter in T47D/neo cells; format: cell-based, human; conditions: read-out: EC50 ERE-luciferase activation, classical ER-dependent
How it was run: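 T47D:A18/neo stable transfectants were grown in RPMI 1640 with 10% FBS and G418 (500 µg/mL), then held 3 days in phenol red-free, E2-depleted RPMI with G418. 8 × 10^6 cells were electroporated with ERE-tk-Luc (5 µg) plus pCMVβ β-gal (1 µg). The next day, test compound (10^-9–10^-7 mol/L), E2 (10^-9 mol/L) or ethanol vehicle was added for 18 h. Luciferase luminescence was normalized to β-gal.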

In the case of 17-beta estradiol [Compound E2], the “Potency of E2 relative to the E2–dendrimer conjugate” value (MCF-7 cells) is given as 3–4 orders of magnitude.
For `NC[C@H]1O[C@@H]2O[C@H]3[C@H](O)[C@@H](O)[C@@H](O[C@H]4[C@H](O)[C@@H](O)[C@@H](O[C@H]5[C@H](O)[C@@H](O)[C@@H](O[C@H]6[C@H](O)[C@@H](O)[C@@H](O[C@H]7[C@H](O)[C@@H](O)[C@@H](O[C@H]8[C@H](O)[C@@H](O)[C@@H](O[C@H]1[C@H](O)[C@H]2O)O[C@@H]8CN)O[C@@H]7CN)O[C@@H]6CN)O[C@@H]5CN)O[C@@H]4CN)O[C@@H]3CN` [ACD, Per-6-amino-6-deoxy-β-cyclodextrin], the “Estrogenic activity, result in words” value (ER(+) Ishikawa cells) was “inactive”.
For `[N-]=[N+]=NC[C@H]1O[C@@H]2O[C@H]3[C@H](O)[C@@H](O)[C@@H](O[C@H]4[C@H](O)[C@@H](O)[C@@H](O[C@H]5[C@H](O)[C@@H](O)[C@@H](O[C@H]6[C@H](O)[C@@H](O)[C@@H](O[C@H]7[C@H](O)[C@@H](O)[C@@H](O[C@H]8[C@H](O)[C@@H](O)[C@@H](O[C@H]1[C@H](O)[C@H]2O)O[C@@H]8CN=[N+]=[N-])O[C@@H]7CN=[N+]=[N-])O[C@@H]6CN=[N+]=[N-])O[C@@H]5C/N=[NH+]\[NH-])O[C@@H]4CN=[N+]=[N-])O[C@@H]3CN=[N+]=[N-]` [Compound 2, Per-6-azido-6-deoxy-β-cyclodextrin], the “Estrogenic activity, result in words” value (ER(+) Ishikawa cells) was “inactive”.
For “Per-6-(estradiol-17-(1H-1,2,3-triazol-4-yl))-6-deoxy-β-cyclodextrin [Compound 7EqCD]”, the “Free EE2 in cell supernatant” value ([1]; 7EqCD 10 nM, Ishikawa cells) was less than 50 pM, the “Free estrogen (EE2 or E2) in cell supernatant, result in words” value ([1]; Ishikawa cell culture) was “EE2 was not observed above detection limits” and the EC50 (T47D/neo cells) was greater than 100 nM.
